Assay results taken from ChEMBL document CHEMBL4765452, “Discovery of (E)-N-(4-methyl-5-(3-(2-(pyridin-2-yl)vinyl)-1H-indazol-6-yl)thiazol-2-yl)-2-(4-methylpiperazin-1-yl)acetamide (IHMT-TRK-284) as a novel orally available type II TRK kinase inhibitor capable of overcoming multiple resistant mutants” (Eur J Med Chem, 2020).
pEC50, pIC50: −log10 of the molar value.

Assays:
[1] = Apparent clearance in Sprague-Dawley rat at 1 mg/kg, iv; assay type: ADME, organism-based; settings: in vivo
[2] = molecular target: T1, BDNF/NT-3 growth factors receptor (Homo sapiens, UniProt Q16620); assay: Inhibition of TEL fused wild type TRKB (unknown origin) transfected in mouse BaF3 cells assessed as reduction in phosphorylation at Y515 residue after 2 hrs by Western blot analysis; assay type: cell-based
Method in brief: (§1)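 Isogenic BaF3 lines, made in-house, grown in RPMI 1640 with 10% FBS and 1% penicillin/streptomycin at 37 °C under 5% CO2. Serially diluted compound added for 2 h. Cells collected and lysed, and lysates analysed by western blotting for phospho-TRK. EC50 derived from the blots.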
Target sequence in this assay (Q16620 whole entry, the tested form may be a part): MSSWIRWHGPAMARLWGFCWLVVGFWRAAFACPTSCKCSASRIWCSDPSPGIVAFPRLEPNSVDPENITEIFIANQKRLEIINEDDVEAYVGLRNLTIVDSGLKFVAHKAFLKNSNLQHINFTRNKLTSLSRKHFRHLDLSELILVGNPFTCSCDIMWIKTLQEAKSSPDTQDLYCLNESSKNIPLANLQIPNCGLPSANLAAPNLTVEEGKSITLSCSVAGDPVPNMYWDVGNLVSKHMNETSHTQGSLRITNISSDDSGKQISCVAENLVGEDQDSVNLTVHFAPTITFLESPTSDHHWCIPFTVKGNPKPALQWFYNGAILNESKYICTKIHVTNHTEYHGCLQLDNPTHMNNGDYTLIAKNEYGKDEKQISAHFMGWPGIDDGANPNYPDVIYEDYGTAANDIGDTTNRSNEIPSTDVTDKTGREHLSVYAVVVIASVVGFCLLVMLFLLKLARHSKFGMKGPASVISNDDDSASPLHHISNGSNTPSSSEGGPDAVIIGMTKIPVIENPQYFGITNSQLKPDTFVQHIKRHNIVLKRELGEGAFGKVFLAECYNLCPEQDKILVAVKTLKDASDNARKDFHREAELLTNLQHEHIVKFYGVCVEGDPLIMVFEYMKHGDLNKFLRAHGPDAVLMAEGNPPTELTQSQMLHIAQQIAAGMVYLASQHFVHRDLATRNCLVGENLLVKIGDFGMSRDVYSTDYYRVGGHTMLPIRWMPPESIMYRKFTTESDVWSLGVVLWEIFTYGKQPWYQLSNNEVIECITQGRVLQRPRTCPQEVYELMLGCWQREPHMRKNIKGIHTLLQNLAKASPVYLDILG

[3] = molecular target: T1, BDNF/NT-3 growth factors receptor; assay: Inhibition of human TRKB by Z-LYTE or ADP-Glo assay
Method in brief: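 Purified kinase proteins tested biochemically in Z'LYTE or ADP-Glo format.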
Target sequence in this assay (Q16620 whole entry, the tested form may be a part): as above

[4] = molecular target: T2, High affinity nerve growth factor receptor (Homo sapiens, UniProt P04629); assay: Inhibition of TRKA in human KM-12-LUC cells assessed as reduction in ERK1/2 phosphorylation at T202/Y204 residues after 2 hrs by Western blot analysis; assay type: cell-based, KM12-Luc
T2 sequence (P04629 whole entry, the tested form may be a part): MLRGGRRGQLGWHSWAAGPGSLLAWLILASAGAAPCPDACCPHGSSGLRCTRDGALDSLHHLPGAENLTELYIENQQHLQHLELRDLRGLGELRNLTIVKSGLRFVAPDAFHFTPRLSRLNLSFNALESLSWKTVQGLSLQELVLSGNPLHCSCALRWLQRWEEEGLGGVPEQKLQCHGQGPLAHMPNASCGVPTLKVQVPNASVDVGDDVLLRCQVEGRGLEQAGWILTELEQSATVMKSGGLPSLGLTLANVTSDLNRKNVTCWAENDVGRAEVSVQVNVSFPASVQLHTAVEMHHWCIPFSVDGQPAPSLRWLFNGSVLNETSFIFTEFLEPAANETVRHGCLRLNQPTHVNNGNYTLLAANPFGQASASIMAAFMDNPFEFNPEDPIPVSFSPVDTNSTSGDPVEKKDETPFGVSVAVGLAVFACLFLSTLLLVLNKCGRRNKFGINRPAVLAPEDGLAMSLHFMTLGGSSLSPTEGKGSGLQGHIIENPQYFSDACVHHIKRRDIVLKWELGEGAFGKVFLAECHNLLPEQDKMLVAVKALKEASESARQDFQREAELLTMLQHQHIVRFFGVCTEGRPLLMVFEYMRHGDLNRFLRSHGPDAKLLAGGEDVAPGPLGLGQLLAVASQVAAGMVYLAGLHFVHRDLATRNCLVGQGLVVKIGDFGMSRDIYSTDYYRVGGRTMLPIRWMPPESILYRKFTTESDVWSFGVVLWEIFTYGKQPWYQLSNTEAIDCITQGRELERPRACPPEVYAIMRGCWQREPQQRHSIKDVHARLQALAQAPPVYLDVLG
Method in brief: (§2)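 KM-12-LUC (TPM3-TRKA fused colon cancer cells) grown in RPMI 1640 with 10% FBS and 1% penicillin/streptomycin at 37 °C under 5% CO2. Serially diluted compound added for 2 h. Lysates western blotted for phospho-AKT (T308/S473) and phospho-ERK1/2 (T202/Y204).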

[5] = Cmax in Sprague-Dawley rat at 10 mg/kg, po; assay type: ADME, organism-based; set-up: route oral, dose 10 mg/kg; settings: in vivo
[6] = Oral bioavailability in mouse at 10 mg/kg; assay type: ADME, organism-based; settings: in vivo
Method in brief: (§3)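 Single-dose PK in mice, Sprague Dawley rats and beagle dogs, given i.v. (1 mg/kg) or p.o. (10 mg/kg mice and rats; 5 mg/kg dogs). AUC0-t, T1/2, Tmax and oral bioavailability (F) derived from plasma profiles.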

[7] = test system: BaF3; assay: Antitumor activity against mouse BAF3 cells harboring TEL fused TRKB allografted in nude mouse assessed as tumor growth inhibition at 40 mg/kg, po administered once daily for 10 days relative to control; assay type: functional; settings: 240 h, time 10 day, read-out: TGI
Method in brief: (§4)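 Nu/nu mice given 1 million BaF3 cells (TEL-TRKA, TEL-TRKB, TEL-TRKC, LMNA-TRKA-F589L or LMNA-TRKA-G667S) in DMEM, 1:1 with matrigel, injected subcutaneously into the right flank; oral gavage began at 200–400 mm³, 5 mice per group, compound in 0.5% methylcellulose/0.4% Tween 80 in ddH₂O, 10 days; tumor volume [(W²×L)/2] and body weight recorded daily; TGI versus vehicle.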

[8] = Tmax in mouse at 1 mg/kg, iv; assay type: ADME, organism-based; settings: in vivo; method in brief: as §3
[9] = Toxicity in mouse xenografted with mouse BAF3 cells harboring […] TRKA-G667S mutant assessed as effect on body weight at 40 to 80 mg/kg, po administered twice daily for 10 days; assay type: organism-based; settings: in vivo, 240 h, dose 40-80 mg/kg, time 10 day
Method in brief: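 nu/nu mice were given subcutaneous right-flank implants in 1:1 DMEM/matrigel: 1 million BaF3 fusion cells or 5 million KM-12-LUC cells. Oral gavage started at 150–200 mm3 (xenograft) or 200–400 mm3 (allograft). Dosing used 40 or 80 mg/kg in HKI vehicle (0.5% methylcellulose/0.4% Tween 80 in ddH2O), with 5 mice per group. Body weight was recorded daily and behaviour observed.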

[10] = molecular target: T2, High affinity nerve growth factor receptor; assay: Inhibition of TRKA in human KM-12-LUC cells assessed as reduction in AKT phosphorylation at T308 residue after 2 hrs by Western blot analysis; assay type: cell-based, KM12-Luc; method in brief: as §2
[11] = molecular target: T1, BDNF/NT-3 growth factors receptor; assay: Inhibition of human TRKB assessed as remaining enzyme activity at 1 uM by Kinomescan method relative to control
Target sequence in this assay (Q16620 32-822 limits assumed): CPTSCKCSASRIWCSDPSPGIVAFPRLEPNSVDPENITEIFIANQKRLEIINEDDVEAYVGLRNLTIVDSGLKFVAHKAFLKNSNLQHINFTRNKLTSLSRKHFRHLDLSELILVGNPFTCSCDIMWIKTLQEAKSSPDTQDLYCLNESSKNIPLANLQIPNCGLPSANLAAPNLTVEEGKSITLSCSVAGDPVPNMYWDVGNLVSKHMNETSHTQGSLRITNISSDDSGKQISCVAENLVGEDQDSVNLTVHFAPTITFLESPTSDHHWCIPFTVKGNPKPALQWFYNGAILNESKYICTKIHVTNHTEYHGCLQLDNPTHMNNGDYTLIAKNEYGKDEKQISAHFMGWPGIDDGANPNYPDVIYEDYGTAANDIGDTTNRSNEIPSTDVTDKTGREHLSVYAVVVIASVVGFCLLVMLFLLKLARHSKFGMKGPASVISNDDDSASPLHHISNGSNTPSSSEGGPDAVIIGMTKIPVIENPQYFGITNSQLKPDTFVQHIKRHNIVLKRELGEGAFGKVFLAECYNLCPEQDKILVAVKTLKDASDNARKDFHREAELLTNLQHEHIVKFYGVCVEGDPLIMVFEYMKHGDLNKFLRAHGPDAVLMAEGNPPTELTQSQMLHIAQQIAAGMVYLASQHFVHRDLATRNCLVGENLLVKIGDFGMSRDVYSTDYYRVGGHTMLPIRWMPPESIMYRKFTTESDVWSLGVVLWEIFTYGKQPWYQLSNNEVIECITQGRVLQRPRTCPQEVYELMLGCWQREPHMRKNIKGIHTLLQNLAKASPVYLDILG

[12] = test system: BaF3; assay: Antitumor activity against mouse BAF3 cells harboring LMNA fused TRKA-F589L mutant allografted in nude mouse assessed as tumor growth inhibition at 40 mg/kg, po administered once daily for 10 days relative to control; assay type: functional; settings: 240 h, time 10 day, read-out: TGI; method in brief: as §4
[13] = molecular target: High affinity nerve growth factor receptor (Homo sapiens, UniProt P04629, G667C); assay: Inhibition of LMNA fused TRKA G667C mutant (unknown origin) transfected in mouse BaF3 cells assessed as reduction in phosphorylation at Y490 residue after 2 hrs by Western blot analysis; assay type: cell-based; method in brief: as §1
Sequence of High affinity nerve growth factor receptor (Homo sapiens, UniProt P04629, G667C) (P04629 33-796 G667C limits assumed): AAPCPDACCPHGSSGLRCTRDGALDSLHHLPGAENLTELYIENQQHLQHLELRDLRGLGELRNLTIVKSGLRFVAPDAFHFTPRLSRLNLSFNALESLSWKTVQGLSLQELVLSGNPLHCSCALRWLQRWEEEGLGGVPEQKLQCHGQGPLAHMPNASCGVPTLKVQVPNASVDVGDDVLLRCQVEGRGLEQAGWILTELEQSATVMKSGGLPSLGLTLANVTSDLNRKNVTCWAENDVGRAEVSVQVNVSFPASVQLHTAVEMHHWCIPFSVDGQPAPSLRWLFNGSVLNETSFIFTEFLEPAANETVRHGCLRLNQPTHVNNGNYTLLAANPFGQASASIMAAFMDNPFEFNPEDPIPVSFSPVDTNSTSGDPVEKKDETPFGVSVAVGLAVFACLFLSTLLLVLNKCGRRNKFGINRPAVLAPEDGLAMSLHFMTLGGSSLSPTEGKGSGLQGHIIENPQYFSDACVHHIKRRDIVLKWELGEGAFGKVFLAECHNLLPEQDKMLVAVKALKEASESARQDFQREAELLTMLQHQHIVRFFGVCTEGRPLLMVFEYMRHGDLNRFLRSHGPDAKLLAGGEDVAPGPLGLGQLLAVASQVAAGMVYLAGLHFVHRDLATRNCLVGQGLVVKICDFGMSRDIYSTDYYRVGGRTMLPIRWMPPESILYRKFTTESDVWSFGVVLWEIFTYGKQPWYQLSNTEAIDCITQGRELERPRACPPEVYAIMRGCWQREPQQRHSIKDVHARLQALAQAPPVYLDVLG

[14] = Oral bioavailability in Beagle dog at 5 mg/kg; assay type: ADME, organism-based, Canis lupus familiaris; settings: in vivo; method in brief: as §3
[15] = molecular target: T1, BDNF/NT-3 growth factors receptor; assay: Inhibition of TEL fused TRKB (unknown origin) transfected in mouse BAF3 cells assessed as growth inhibition after 72 hrs by CCK8 assay; assay type: cell-based
Method in brief: (§5)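 TEL-fusion isogenic BaF3 lines were built in-house and grown in RPMI 1640 with 10% FBS and 1% penicillin/streptomycin at 37 °C under 5% CO2. Cells were spun down before use.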
Target sequence in this assay (Q16620 32-822 limits assumed): as the sequence (Q16620 32-822 limits assumed) above

[16] = Half life in Sprague-Dawley rat at 1 mg/kg, iv; assay type: ADME, organism-based; settings: in vivo
[17] = Half life in mouse at 1 mg/kg, iv; assay type: ADME, organism-based; settings: in vivo
[18] = Cmax in mouse at 10 mg/kg, po; assay type: ADME, organism-based; set-up: route oral, dose 10 mg/kg; settings: in vivo
[19] = test system: BaF3; assay: Antitumor activity against mouse BAF3 cells harboring TEL fused TRKA allografted in nude mouse assessed as tumor growth inhibition administered orally once daily for 10 days; assay type: functional, cell-based; settings: dose 40-80 mg/kg/day, time 10.0 day; method in brief: as §4
[20] = Inhibition of LMNA fused TRKA G667S mutant (unknown origin) transfected in mouse BaF3 cells assessed as reduction in phosphorylation at Y490 residue after 2 hrs by Western blot analysis; settings: Homo sapiens, BaF3, 2 h
[21] = test system: BaF3; assay: Antitumor activity against mouse BAF3 cells harboring TEL fused TRKB allografted in nude mouse assessed as tumor growth inhibition administered orally once daily for 10 days; assay type: functional, cell-based; settings: dose 40-80 mg/kg/day, time 10.0 day; method in brief: as §4
[22] = molecular target: Platelet-derived growth factor receptor beta (Homo sapiens, UniProt P09619); assay: Inhibition of TEL fused PDGFRbeta (unknown origin) transfected in mouse BAF3 cells assessed as growth inhibition after 72 hrs by CCK8 assay; assay type: cell-based; method in brief: as §5
Sequence of Platelet-derived growth factor receptor beta (P09619 whole entry, the tested form may be a part): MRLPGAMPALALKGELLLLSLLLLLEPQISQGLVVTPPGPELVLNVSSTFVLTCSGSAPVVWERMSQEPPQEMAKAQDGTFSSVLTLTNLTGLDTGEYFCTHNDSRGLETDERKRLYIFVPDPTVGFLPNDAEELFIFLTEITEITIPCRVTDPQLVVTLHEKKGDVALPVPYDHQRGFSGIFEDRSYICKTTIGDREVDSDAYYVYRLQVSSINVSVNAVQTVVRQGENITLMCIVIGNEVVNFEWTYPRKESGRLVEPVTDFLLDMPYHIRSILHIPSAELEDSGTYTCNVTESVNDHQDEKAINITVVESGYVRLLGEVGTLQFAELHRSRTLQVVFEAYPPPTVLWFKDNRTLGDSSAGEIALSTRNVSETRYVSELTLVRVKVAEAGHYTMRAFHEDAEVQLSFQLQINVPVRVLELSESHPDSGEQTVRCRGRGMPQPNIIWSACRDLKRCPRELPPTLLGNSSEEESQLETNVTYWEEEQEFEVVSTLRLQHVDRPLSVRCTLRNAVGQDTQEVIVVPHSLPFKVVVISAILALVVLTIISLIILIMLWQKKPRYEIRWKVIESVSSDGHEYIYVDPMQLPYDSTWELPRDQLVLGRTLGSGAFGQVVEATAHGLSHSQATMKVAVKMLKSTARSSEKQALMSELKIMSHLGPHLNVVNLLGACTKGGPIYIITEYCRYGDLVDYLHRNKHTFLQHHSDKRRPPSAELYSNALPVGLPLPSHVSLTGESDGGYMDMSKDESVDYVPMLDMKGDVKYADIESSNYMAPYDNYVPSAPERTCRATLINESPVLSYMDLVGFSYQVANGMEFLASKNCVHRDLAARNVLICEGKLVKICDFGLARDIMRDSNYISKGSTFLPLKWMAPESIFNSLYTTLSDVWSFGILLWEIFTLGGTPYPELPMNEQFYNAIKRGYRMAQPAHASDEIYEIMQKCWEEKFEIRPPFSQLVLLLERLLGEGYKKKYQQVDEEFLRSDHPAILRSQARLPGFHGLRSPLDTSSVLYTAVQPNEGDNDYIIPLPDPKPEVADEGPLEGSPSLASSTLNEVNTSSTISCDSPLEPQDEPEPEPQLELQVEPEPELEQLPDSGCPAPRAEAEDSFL

[23] = Tmax in Beagle dog at 1 mg/kg, iv; assay type: ADME, organism-based, Canis lupus familiaris; settings: in vivo; method in brief: as §3
[24] = test system: High affinity nerve growth factor receptor (Homo sapiens), P04629 [G667C]; assay: Inhibition of LMNA fused TRKA G667C mutant (unknown origin) transfected in mouse BAF3 cells assessed as growth inhibition after 72 hrs by CCK8 assay; assay type: cell-based
Sequence of High affinity nerve growth factor receptor (Homo sapiens), P04629 [G667C] (P04629 whole entry G667C, looked up, the tested form may be a part): as the sequence (P04629 whole entry, the tested form may be a part) above, with G667C counted along it
Method in brief: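 TEL- or LMNA-fusion isogenic BaF3 lines grown in RPMI 1640 with 10% FBS and 1% penicillin/streptomycin at 37 °C, 5% CO₂; suspension cells collected by spinning at 800 rpm for 4 min before use; growth inhibition scored as GI₅₀.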

[25] = AUC (0 to t) in Beagle dog at 5 mg/kg, po; assay type: ADME, organism-based, Canis lupus familiaris; set-up: dose 5 mg/kg; settings: in vivo
Method in brief: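 Intravenous and oral arms were run in parallel in each species (mice, Sprague Dawley rats, beagle dogs). Exposure is reported as AUC0-t in ng/mL·h.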

[26] = Apparent clearance in Sprague-Dawley rat at 10 mg/kg, po; assay type: ADME, organism-based; settings: in vivo, read-out: CLz/F (converted)
[27] = Antiproliferative activity against human KM-12-LUC cells harboring […] fused TRKA assessed as growth inhibition after 72 hrs by CCK8 assay; assay type: functional; settings: KM12-Luc
Method in brief: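 KM-12-LUC cells seeded at 3 × 10⁴ cells/mL, incubated overnight at 37 °C, 5% CO₂, then medium replaced with fresh medium containing a range of compound concentrations for 72 h; viability read by CCK-8 absorbance at 450 nm, normalized to DMSO control, GI₅₀ from curve fitting.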

CLz/F [1]: 2.481 L/h/kg
pEC50 [2]: 7.16
pIC50 [3]: 9.15
pEC50 [4]: > 7.52
Cmax [5]: 0.139 µg/mL
bioavailability [6]: 20%
Tmax [8]: 1.98 min
pEC50 [10]: > 7.52
Activity [11]: 0.05%
pEC50 [13]: 7.17
bioavailability [14]: 35%
GI50 [15]: 0.0082 µM
t1/2 [16]: 2.7 h
t1/2 [17]: 2.6 h
Cmax [18]: 0.258 µg/mL
pEC50 [20]: 7.13
GI50 [22]: 0.0014 µM
Tmax [23]: 4.8 min
GI50 [24]: 0.034 µM
AUC(0-t) [25]: 0.464 µg·h/mL
CL/F [26]: 10.2 L/h/kg
Structure (SMILES): Cc1nc(NC(=O)CN2CCN(C)CC2)sc1-c1ccc2c(/C=C/c3ccccn3)n[nH]c2c1
inhibition in vivo at 40 mg/kg/day [7]: 83.1%
Activity [9]: Non-Toxic
inhibition in vivo at 40 mg/kg/day [12]: 80%
Activity [19]: Dose-dependent effect
Activity [21]: Dose-dependent effect
GI50 [27]: 0.002 µM
